A short description of experiment [1]: inhibitors of TNFa-induced NFkB p65 translocation, primary screen, imaging, HUVEC, MLSMR starter and 10KST1 sets (AID 438).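 Further: compound added about 3h40 before a 20 min TNFalpha stimulation.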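 On inhibition: signal is the nuclear over cytoplasmic p65 intensity ratio per well.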 Particulars: HUVEC TNFa-induced p65 nuclear translocation; cell count: measured here: nuclei count (cytotoxicity indicator), at 2.08 µM; inhibition: at 2 µM, stronger effect = higher value, 0% TNFa-plus-vehicle, 100% no-TNFa wells.
Experiment [2] in a line: endothelial E-selectin expression blockers – imaging, HUVEC, immunofluorescence, MLSMR starter and 10KST1 sets, primary screen (AID 487;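 active means visually confirmed hit in the image check and inhibition above 20%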;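 on inhibition: signal is fraction of cell area covered by stained E-selectin grains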;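 on nuclei count: 100% = median nuclei count of all wells on the same plate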). The settings on record: HUVEC TNFalpha-induced E-selectin immunofluorescence imaging, at 2 µM; inhibition: stronger effect = higher value; nuclei count: measured here: cell number, toxicity.
The nature of experiment [3]: Primary imaging screen for DUSP6 inhibitors that restore phospho-Erk in transfected HeLa cells, chemical complementation (AID 609;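 active means compounds giving at least 50% inhibition in the cell-based MKP-3 phosphatase rescue imaging test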;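 on inhibition: phospho-Erk level distribution per well compared with pooled transfected vehicle control wells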). The settings on record: HeLa MKP-3 transfected, phospho-Erk imaging KS statistic, at 10 µM, cells stimulated with TPA for 15 min.
For experiment [4], the target named is Dual specificity protein phosphatase 6 (Homo sapiens) (UniProt Q16828). The description is as above. Particulars: HeLa MKP-3 transfected, phospho-Erk imaging KS statistic; at 10 µM; stronger effect = higher value; cells stimulated with TPA for 15 min.
In experiment [5] the target is Voltage-gated potassium channel subunit beta-2 (Rattus norvegicus) (UniProt P62483). Description: inhibitors of rat Kvbeta2 reductase activity – biochemical, NADPH fluorescence, primary screen (AID 622;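 active means fluorescence slope higher than the sample average by over 3 SD, cut at about -0.22 in these data, passing the limit was not always enough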;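 further: slope of raw intensity against log time taken from 70 to 1610 s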). Particulars: recombinant KvBeta, 4-cyanobenzaldehyde reduction, at 10 µM, stronger effect = higher value.
For experiment [6] the target is unchanged. Description: enhancers of rat Kvbeta2 NADPH turnover – biochemical, NADPH fluorescence, primary screen (AID 623;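 active means NADPH fluorescence slope more negative than the mean of all samples by about 3 SD, 99.7% confidence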;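 further: fluorescence intensity change per second fitted from 20 to 320 s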). The settings on record: Recombinant KvBeta, NADPH fluorescence decrease slope, 10 min; at 10 µM; stronger effect = lower value.
The target of experiment [7] is Alpha-2C adrenergic receptor (Homo sapiens) (UniProt P18825). Description: compounds altering alpha2C-coupled GIRK flux – cell-based, HEK293 alpha2C/GIRK1/2, thallium flux, primary screen (AID 624;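 active means fluorescence slope after compound addition differing from the mean of all screened samples at 99.7% confidence, in either direction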;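 further: slope of fluorescence ratio to pre-addition baseline per second over 15 to 24 s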). The settings on record: thallium flux BTC fluorescence, at 10 µM, actives lie on both sides.
Experiment [8] can be described thus: inhibitors of larval lipid processing in zebrafish, primary screen, whole organism, PED6 fluorescence, gall bladder and intestine (AID 686;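 active means a full or partial loss of lipid-probe fluorescence in the fish gall bladder, intestine or both, judged by eye; inactive means no fluorescence loss, or compound toxic to the fish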;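 further: larvae 5 to 7 days old with five fish per well; signal comes from phospholipase A2 cleavage of quenched PED6 carried via bile; overnight exposure to compound and PED6 before scoring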). Particulars: Zebrafish larvae PED6 lipid processing, fluorescence scoring; screened at 20 µM (by protocol). In a few lines:
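Test system – live zebrafish larvae aged 5-7 days, whole organism · Buffer or medium – E3 fish medium · Reagent – quenched phospholipase substrate PED6, 100 nM final, ingested by larvae · Doses – 20 µM single dose · Incubation – overnight compound and PED6 incubation · Technique – visual fluorescence microscopy scoring of gall bladder, gut · Read-out basis – visual per-well fluorescence inhibition score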

The nature of experiment [9]: loss of swimming-algae plug formation – whole organism, Chlamydomonas reinhardtii, WT vs cilia-less mutant, absorbance, 96-well, primary screen (AID 463189;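 active means inhibition at or above 50% relative to wild type and mutant plate controls; inactive means inhibition below 50%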;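 further: 0% = wild type cc124 cells in DMSO and 100% = ciliumless bld1 mutant cells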). The settings on record: Chlamydomonas reinhardtii gravitaxis, OD600 absorbance, 2 days; at 10 µM; stronger effect = higher value.
Setting [10] is: measured here: cell density z-score.
Setting [11] is: measured here: nuclear c-Myc green intensity z-score.
Where [12] appears, read: measured here: nuclear pErk red intensity z-score, stronger effect = higher value.

The structures appear in SMILES notation. The source made the active and inactive calls.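 How the source made its calls, unless noted: active means inhibition above 20% together with a positive visual image hit; inconclusive means visual image hit but inhibition not above 20%; inactive means no visual image hit.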

Dual specificity protein phosphatase 6 (Homo sapiens), sequence (Q16828 whole entry, looked up): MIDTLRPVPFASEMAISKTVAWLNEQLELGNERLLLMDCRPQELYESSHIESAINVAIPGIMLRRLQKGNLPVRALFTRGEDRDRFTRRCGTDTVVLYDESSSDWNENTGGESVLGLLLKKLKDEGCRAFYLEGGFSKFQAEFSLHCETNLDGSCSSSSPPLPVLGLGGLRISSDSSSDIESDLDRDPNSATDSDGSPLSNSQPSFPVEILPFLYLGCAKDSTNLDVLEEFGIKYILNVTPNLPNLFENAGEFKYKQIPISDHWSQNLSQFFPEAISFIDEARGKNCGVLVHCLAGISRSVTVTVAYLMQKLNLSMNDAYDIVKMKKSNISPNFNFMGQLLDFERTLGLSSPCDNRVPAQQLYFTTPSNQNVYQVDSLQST
Alpha-2C adrenergic receptor (Homo sapiens), sequence (P18825 whole entry, looked up): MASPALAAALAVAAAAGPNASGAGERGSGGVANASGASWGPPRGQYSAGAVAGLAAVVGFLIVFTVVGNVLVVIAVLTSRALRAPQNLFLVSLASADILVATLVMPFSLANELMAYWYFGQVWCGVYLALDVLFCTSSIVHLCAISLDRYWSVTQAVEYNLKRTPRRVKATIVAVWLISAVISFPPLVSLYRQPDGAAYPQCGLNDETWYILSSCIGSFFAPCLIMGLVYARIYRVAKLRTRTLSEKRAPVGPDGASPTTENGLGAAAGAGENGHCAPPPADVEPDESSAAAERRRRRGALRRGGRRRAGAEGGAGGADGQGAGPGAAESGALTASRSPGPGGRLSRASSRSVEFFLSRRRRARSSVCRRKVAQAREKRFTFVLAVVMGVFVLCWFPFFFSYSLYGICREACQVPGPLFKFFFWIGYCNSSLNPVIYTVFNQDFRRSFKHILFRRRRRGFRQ
Voltage-gated potassium channel subunit beta-2 (Rattus norvegicus), sequence (P62483 whole entry, looked up): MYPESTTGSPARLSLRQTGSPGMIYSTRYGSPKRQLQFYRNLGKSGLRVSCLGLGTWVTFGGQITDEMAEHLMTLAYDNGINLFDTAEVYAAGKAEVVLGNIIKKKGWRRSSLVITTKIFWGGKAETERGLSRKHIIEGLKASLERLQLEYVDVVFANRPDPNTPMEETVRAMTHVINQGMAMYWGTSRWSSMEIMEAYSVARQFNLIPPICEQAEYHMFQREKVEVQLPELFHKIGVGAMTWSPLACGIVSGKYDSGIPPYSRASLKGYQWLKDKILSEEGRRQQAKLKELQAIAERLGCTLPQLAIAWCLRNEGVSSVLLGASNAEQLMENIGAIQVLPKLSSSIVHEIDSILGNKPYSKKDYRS

In general, inhibition refers to the relative decrease from the control value, in per cent. On to `Cc1c(N2C(=O)SC(CC(=O)O)C2=O)c(=O)n(-c2ccccc2)n1C` (centres undefined), for which the cell count in [1] was 500. In addition, the inhibition in experiment [1] was 1.9% (inactive); in experiment [2], -80.6% (inactive); in experiment [4], -10.5% (inactive); in [9] it was -1.65% (inactive). Moreover, the nuclei count in experiment [2] came to 128%. For the same molecule, the z-score in experiment [3] (setting [10]) is -1.16; in experiment [3] (setting [11]), -0.83; in experiment [3] (setting [12]), -0.709. In experiment [5], the fluorescence slope is -0.518 (inactive). For the same molecule, in experiment [6], the NADPH fluorescence slope was -3.7e-05 (inactive). Moreover, the slope in [7] is 0.00585 (inactive). Further, the molecule was classed as inactive in experiment [8].

Consider `C=CCOC(=O)C1=C(C)NC(SCC(=O)N(CC)CC)=C(C#N)C1c1ccco1` (centres undefined), for which the cell count in [1] turned out to be 361. The inhibition in [1] was -9.9% (inactive); in experiment [2], -137% (inactive); in experiment [4] it was -5.89% (inactive); in experiment [9], -0.086% (inactive). The nuclei count in [2] amounted to 153%. Further, the z-score was -0.539 in [3] (setting [10]), -0.441 in experiment [3] (setting [11]) and 0.117 in [3] (setting [12]). In addition, the fluorescence slope in experiment [5] was -0.417 (inactive). For the same molecule, the NADPH fluorescence slope in experiment [6] was -1.8e-05 (inactive). Also, in [7], the slope was 0.00442 (inactive). For the same molecule, in experiment [8], the outcome is “inactive; toxic”.

For the molecule `CN=c1sc2ccccc2n1CC(O)COc1ccccc1` (centres undefined), the cell count in [1] turned out to be 462. The inhibition in experiment [1] was -11% (inactive); in experiment [2], -95.8% (inactive); in [4], -0.624% (inactive); in experiment [9], -3.38% (inactive). This molecule came in with a nuclei count in [2] of 204%. For the same molecule, the z-score in [3] (setting [10]) is -0.699; in experiment [3] (setting [11]), 0.37; in experiment [3] (setting [12]) it was 0.00223. Besides, the fluorescence slope in experiment [5] is -0.362 (inactive). Also, in experiment [6], the NADPH fluorescence slope was -2.9e-05 (inactive). In [7], the slope is 0.00426 (inactive). The outcome in [8] was inactive.

In the case of `COc1ccccc1-c1nn2c(-c3ccc(C(C)(C)C)cc3)nnc2s1`, the cell count in experiment [1] came to 509. The inhibition was -5.2% (inactive) in experiment [1], -76.5% (inactive) in experiment [2], -7.86% (inactive) in [4] and 19.8% (inactive) in [9]. Moreover, in experiment [2], the nuclei count worked out at 110%. In addition, the z-score in experiment [3] (setting [10]) was -0.995; in experiment [3] (setting [11]) it was -1.37; in experiment [3] (setting [12]), -0.665. In [5], the fluorescence slope was -0.42 (inactive). Moreover, the NADPH fluorescence slope in experiment [6] was -3.3e-05 (inactive). For the same molecule, the slope in experiment [7] is 0.0128 (inactive). In addition, the molecule was classed as inactive in experiment [8].

For `C/C(=N\O)C1(C)N(O)C(C)(C)C(c2ccco2)=[N+]1[O-]` (centres undefined), in experiment [1], the cell count is 428. Moreover, the inhibition in experiment [1] was -2.8% (inactive); in [2] it was -112% (inactive); in experiment [4] it was 13.2% (inactive); in experiment [9] it was 14.5% (inactive). The nuclei count in experiment [2] amounted to 131%. Moreover, the z-score in experiment [3] (setting [10]) was 0.73; in experiment [3] (setting [11]), -1.17; in experiment [3] (setting [12]) it was -0.0605. In experiment [5], the fluorescence slope is -0.486 (inactive). Further, the NADPH fluorescence slope in experiment [6] is -3.2e-05 (inactive). In addition, the slope in [7] is 0.00518 (inactive). Besides, the molecule was called inactive in experiment [8].

For the molecule `CC(=O)c1cc2c(=O)c3ccccc3oc2nc1C`, the cell count in [1] was 564. Moreover, the inhibition is -7.4% (inactive) in experiment [1], 19.7% (inactive) in experiment [2], 26.5% (inactive) in experiment [4] and 46.5% (inactive) in [9]. The nuclei count in [2] was determined as 151%. Further, the z-score is 0.231 in experiment [3] (setting [10]), 1.31 in experiment [3] (setting [11]) and -0.249 in experiment [3] (setting [12]). Also, the fluorescence slope in experiment [5] is -0.525 (inactive). Besides, the NADPH fluorescence slope in [6] is -4.9e-05 (inactive). For the same molecule, in experiment [7], the slope was 0.00444 (inactive). The call in [8] was inactive.

In the case of `Cc1cc(=O)oc(C)c1C(=O)Nc1cccc2nonc12`, the cell count in experiment [1] was determined as 404. In addition, the inhibition in [1] is -0.5% (inactive); in experiment [2] it was -61.8% (inactive); in experiment [4], -4.7% (inactive); in [9], -5.97% (inactive). In experiment [2], this molecule yielded a nuclei count of 132%. Also, the z-score in [3] (setting [10]) was 1.68; in experiment [3] (setting [11]) it was -1.68; in experiment [3] (setting [12]) it was -0.173. Besides, the fluorescence slope in [5] is -0.297 (inactive). The NADPH fluorescence slope in [6] was -2.7e-05 (inactive). Further, in experiment [7], the slope was 0.00487 (inactive). The outcome in experiment [8] was inactive.

As for `Clc1ccc2nc(CSc3nc4ccccc4o3)cn2c1`, the cell count in [1] is 405. Moreover, the inhibition in [1] was -12.3% (inactive); in experiment [2] it was -79.3% (inactive); in experiment [4], 11.9% (inactive); in [9], -14.7% (inactive). The same molecule displayed a nuclei count in experiment [2] of 99.4%. For the same molecule, the z-score in [3] (setting [10]) is -0.399; in [3] (setting [11]), -0.856; in [3] (setting [12]), -1.36. In addition, the fluorescence slope in [5] is -0.49 (inactive). In addition, in [6], the NADPH fluorescence slope was -0.000153 (inactive). Further, the slope in experiment [7] was 0.00552 (inactive). Moreover, in [8], the result was inactive.

On to `CN1C(=O)C2(N=c3ccccc3=N2)c2ccccc21`, for which the cell count in experiment [1] is 527. Also, the inhibition in experiment [1] was -4.5% (inactive); in experiment [2] it was -152% (inactive); in experiment [4], 7.73% (inactive); in experiment [9] it was 9.55% (inactive). In addition, the nuclei count in experiment [2] worked out at 209%. The z-score in experiment [3] (setting [10]) is -0.677; in experiment [3] (setting [11]), 0.303; in experiment [3] (setting [12]), 0.421. Also, in experiment [5], the fluorescence slope is -0.482 (inactive). For the same molecule, the NADPH fluorescence slope in [6] is -4.4e-05 (inactive). Besides, the slope in experiment [7] was 0.00491 (inactive). The result in experiment [8] was inactive.

Take `Cn1c(=O)n(C)c2cc(C(=O)c3ccccc3)ccc21`: in experiment [1], the cell count came to 534. Further, the inhibition is -14.4% (inactive) in [1], 24.3% (inactive) in experiment [2], 20.2% (inactive) in [4] and -6.61% (inactive) in [9]. The molecule further yielded a nuclei count in experiment [2] of 180%. In addition, the z-score in [3] (setting [10]) was 2.47; in [3] (setting [11]) it was -0.33; in [3] (setting [12]) it was -1.62. In [5], the fluorescence slope is -0.53 (inactive). Moreover, the NADPH fluorescence slope in experiment [6] was -6.3e-05 (inactive). The slope in experiment [7] was 0.00503 (inactive). Besides, the outcome in [8] was inactive.

For `COC(=O)CCc1c(C)[nH]c(C(=O)OCc2ccccc2)c1C`, the cell count in experiment [1] came out at 596. Further, the inhibition is -4.1% (inactive) in [1], -34% (inactive) in [2], -5.89% (inactive) in [4] and -0.974% (inactive) in [9]. For the same molecule, in experiment [2], the nuclei count stood at 179%. The z-score in experiment [3] (setting [10]) is -1.2; in experiment [3] (setting [11]) it was -0.0699; in experiment [3] (setting [12]), 0.772. Moreover, in experiment [5], the fluorescence slope was -0.487 (inactive). Moreover, the NADPH fluorescence slope in experiment [6] is -0.00013 (inactive). Further, in experiment [7], the slope is 0.00445 (inactive). For the same molecule, the result in [8] was inactive.

Consider `CC(C)CC(C(=O)O)C(C)CC(=O)Nc1ccn(-c2ccccc2)n1` (centres undefined), for which the cell count in experiment [1] came to 345. The inhibition is -19.4% (inactive) in experiment [1], -326% (inactive) in [2], 15.1% (inactive) in experiment [4] and 13.3% (inactive) in experiment [9]. The same molecule returned a nuclei count in experiment [2] of 150%. Further, the z-score was 1.41 in experiment [3] (setting [10]), -1.41 in experiment [3] (setting [11]) and -0.175 in [3] (setting [12]). The fluorescence slope in experiment [5] is -0.401 (inactive). For the same molecule, in experiment [6], the NADPH fluorescence slope is -3.3e-05 (inactive). The slope in experiment [7] was 0.0075 (inactive). Also, in experiment [8], the molecule was called inactive.

As for `Cc1nc2oc(C(=O)c3ccc(Br)cc3)c(N)c2c2c1COC(C)(C)C2`, the cell count in [1] is 643. For the same molecule, the inhibition was -7.3% (inactive) in [1], -142% (inactive) in experiment [2], 24.7% (inactive) in [4] and 39.3% (inactive) in experiment [9]. Further, in experiment [2], the nuclei count was determined as 119%. Besides, the z-score was 0.13 in experiment [3] (setting [10]), -0.803 in [3] (setting [11]) and -0.664 in [3] (setting [12]). For the same molecule, the fluorescence slope in experiment [5] was -0.532 (inactive). Moreover, the NADPH fluorescence slope in experiment [6] is -5.4e-05 (inactive). Moreover, the slope in experiment [7] was 0.00462 (inactive). Also, in experiment [8], the result was inactive.

The record behind these values is PubChem BioAssay.
